Data as given in ChEMBL document CHEMBL1127376, “Agents combining thromboxane receptor antagonism with thromboxane synthase inhibition: [[[2-(1H-imidazol-1-yl)ethylidene]amino]oxy]alkanoic acids” (J Med Chem, 1994).

Legend:
[1] = biological target: T1, Thromboxane A2 receptor (Homo sapiens, UniProt P21731); assay: In vitro thromboxane-A2 receptor binding affinity to displace by 50% [3H]-SQ 29548 binding from washed human platelets
T1 sequence (P21731 whole entry): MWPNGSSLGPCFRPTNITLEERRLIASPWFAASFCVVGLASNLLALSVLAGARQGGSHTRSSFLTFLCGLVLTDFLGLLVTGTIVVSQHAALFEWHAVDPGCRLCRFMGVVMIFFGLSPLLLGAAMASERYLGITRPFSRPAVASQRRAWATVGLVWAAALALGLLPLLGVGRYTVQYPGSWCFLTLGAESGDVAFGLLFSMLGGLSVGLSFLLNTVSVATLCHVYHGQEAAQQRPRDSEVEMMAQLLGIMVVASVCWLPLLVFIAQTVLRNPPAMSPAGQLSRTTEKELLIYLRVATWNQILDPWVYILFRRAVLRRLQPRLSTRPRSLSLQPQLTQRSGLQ

[2] = biological target: T2, Thromboxane-A synthase (Rattus norvegicus, UniProt P49430); assay: In vitro inhibition of thromboxane-A2 synthase in rat whole blood during clotting at 37 degrees Centigrade; type: tissue-based
T2 sequence (P49430 whole entry): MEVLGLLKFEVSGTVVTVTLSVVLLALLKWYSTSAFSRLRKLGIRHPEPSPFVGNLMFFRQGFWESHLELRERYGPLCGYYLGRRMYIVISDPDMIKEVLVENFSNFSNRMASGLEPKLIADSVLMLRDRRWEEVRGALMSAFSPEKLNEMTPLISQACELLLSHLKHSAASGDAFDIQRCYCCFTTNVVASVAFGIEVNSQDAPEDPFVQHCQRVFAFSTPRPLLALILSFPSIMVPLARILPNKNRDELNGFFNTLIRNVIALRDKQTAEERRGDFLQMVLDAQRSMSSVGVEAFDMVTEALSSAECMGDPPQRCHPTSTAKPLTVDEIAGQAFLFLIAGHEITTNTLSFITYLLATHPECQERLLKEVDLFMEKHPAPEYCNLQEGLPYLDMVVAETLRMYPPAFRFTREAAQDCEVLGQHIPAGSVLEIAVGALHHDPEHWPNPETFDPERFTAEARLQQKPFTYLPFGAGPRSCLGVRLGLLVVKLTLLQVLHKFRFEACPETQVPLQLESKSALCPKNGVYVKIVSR
Procedure, shortened: (§1)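 Rat whole blood allowed to clot 1 h at 37 °C with test agent, then spun for serum, stored -20 °C. Serum TxB2 measured by RIA with [3H]TxB2 and rabbit antiserum, incubated 16–24 h at 4 °C, charcoal separation, scintillation counting.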

[3] = biological target: T3, Thromboxane-A synthase (Rattus norvegicus) (UniProt P49430); assay: Tested for in vitro inhibition of TxA synthase in rat whole blood at 1 uM; type: tissue-based
T3 sequence (whole entry): T2 sequence (P49430 whole entry)

[4] = species on record: Homo sapiens; assay: Tested in vitro for the umolar concentration required to inhibit U-46,619-induced platelet aggregation in human platelet rich plasma (PRP); type: functional
Procedure, shortened: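 Citrated human blood (3.8%, 9:1), PRP by centrifugation. PRP preincubated 5 min at 37 °C with vehicle or compound, then challenged with a submaximal U46619 concentration chosen from a concentration–response curve. Aggregation followed by photoelectric aggregometry.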

[5] = biological target: T3, Thromboxane-A synthase (Rattus norvegicus); assay: Tested for the in vitro inhibition of thromboxane-A2 synthase in rat whole blood during clotting at 37 degrees Celsius at >1 uM; type: tissue-based; procedure, shortened: as §1

| Compound | IC50 [1] [nM] | IC50 [2] [nM] | inhibition [3] [%] | IC50 [4] [nM] | inhibition [5] [%] |
| --- | --- | --- | --- | --- | --- |
| CC(C)(CCCO/N=C(\c1ccccc1)C(Cc1ccccc1)n1ccnc1)C(=O)O (centres undefined) | 4160 | 760 |  |  |  |
| O=C(O)CCCCCO/N=C(\Cn1ccnc1)c1ccccc1 | 74500 | > 1000 | 2 |  |  |
| O=C(O)CCCO/N=C(\Cn1ccnc1)c1ccccc1 | > 100000 | > 1000 | 17 |  |  |
| O=C(O)CCCCO/N=C(\Cn1ccnc1)c1cccnc1 | > 100000 | > 1000 | 24 |  |  |
| COc1ccc(CC(/C(=N/OCCCCC(=O)O)C2CCCCC2)n2ccnc2)cc1 (centres undefined) | 70 | 320 |  |  |  |
| O=C(O)CCCCO/N=C(\c1ccccc1)C(Cc1ccc(F)cc1)n1ccnc1 (centres undefined) | 40 | 390 |  | 210 |  |
| O=C(O)CCCCO/N=C(\c1ccc(Br)cc1)C(Cc1ccccc1)n1ccnc1 (centres undefined) | 2390 | > 1000 |  |  | 15 |
| CS(=O)(=O)c1ccc(CC(/C(=N/OCCCCC(=O)O)C2CCCCC2)n2ccnc2)cc1 (centres undefined) | 230 | > 1000 |  |  | 32 |
| O=C(O)CCCCO/N=C(\C1CCCCC1)C(CC1CCCCC1)n1ccnc1 (centres undefined) | 1900 | > 1000 |  |  | 43 |
| O=C(O)CCCO/N=C(/Cn1ccnc1)C1CCCCC1 | 49300 | > 1000 | 44 |  |  |
| O=C(O)CCCCO/N=C(/c1ccccc1)C(Cc1ccccc1)n1ccnc1 (centres undefined) | 1160 | 20 |  | 2100 |  |
| Cc1ccc(CC(/C(=N/OCCCCC(=O)O)C2CCCCC2)n2ccnc2)cc1 (centres undefined) | 70 | 140 |  |  |  |
| O=C(O)/C=C/CCO/N=C(\c1ccccc1)C(Cc1ccccc1)n1ccnc1 (centres undefined) | 120 | > 1000 |  |  | 26 |
| O=C(O)Cc1ccc(CCNS(=O)(=O)c2ccc(Cl)cc2)cc1 [DALTROBAN] |  | > 100000 |  |  |  |
| CCCCCC/C(=N\OCCCCC(=O)O)C(Cc1ccccc1)n1ccnc1 (centres undefined) | 3000 | 50 |  |  |  |
| CC(/C(=N\OCCCCC(=O)O)c1ccccc1)n1ccnc1 (centres undefined) | 295000 | 160 |  |  |  |
| O=C(O)CCCCO/N=C(/c1ccccc1)C(Cc1ccc(Cl)cc1)n1ccnc1 (centres undefined) | 170 | 250 |  |  |  |
| O=C(O)CCCCO/N=C(\Cn1ccnc1)c1ccccc1 | 14700 | 170 |  |  |  |
| O=C(O)CCCCO/N=C(\C1CCCCC1)C(Cc1ccccc1)n1ccnc1 (centres undefined) | 80 | 60 |  | 440 |  |
| O=C(O)CCCCO/N=C(/c1cccnc1)c1cccc(C(F)(F)F)c1 [RIDOGREL] | 2100 | 30 |  | 3300 |  |
| CC(/C(=N/OCCCCC(=O)O)c1ccccc1)n1ccnc1 (centres undefined) | 73000 | > 1000 |  |  | 37 |
| CS(=O)(=O)c1ccc(/C(=N\OCCCCC(=O)O)C(Cc2ccccc2)n2ccnc2)cc1 (centres undefined) | 21000 | > 1000 |  |  | 12 |
| O=C(O)CCCCO/N=C(\C1CCCCC1)C(Cc1ccc(C(F)(F)F)cc1)n1ccnc1 (centres undefined) | 50 | 900 |  |  |  |
| C/C(=N\OCCCCC(=O)O)C(Cc1ccccc1)n1ccnc1 (centres undefined) | 23400 | 200 |  |  |  |
| O=C(O)CCCCO/N=C(\C1CCCCC1)C(Cc1ccccn1)n1ccnc1 (centres undefined) | 3280 | 300 |  |  |  |
| O=C(O)/C=C/c1ccc(Cn2ccnc2)cc1 [OZAGREL] | > 100000 |  |  |  |  |

| Compound | IC50 [1] [nM] | IC50 [2] [nM] | inhibition [3] [%] | IC50 [4] [nM] | inhibition [5] [%] |
| --- | --- | --- | --- | --- | --- |
| O=C(O)CCCCO/N=C(/Cn1ccnc1)c1ccccc1 | 46200 | 270 |  |  |  |
| O=C(O)COCCO/N=C(\c1ccccc1)C(Cc1ccccc1)n1ccnc1 (centres undefined) | 880 | > 1000 |  |  | 28 |
| O=C(O)CCCCO/N=C(\C1CCCCC1)C(Cc1ccc(F)cc1)n1ccnc1 (centres undefined) | 20 | 370 |  | 300 |  |
| O=C(O)CCCO/N=C(\Cn1ccnc1)C1CCCCC1 | > 100000 | > 1000 | 8 |  |  |
| O=C(O)CCCCO/N=C(/c1ccccc1)C(Cc1ccc(F)cc1)n1ccnc1 (centres undefined) | 530 | 60 |  | 280 |  |
| O=C(O)CCCCO/N=C(/C1CCCCC1)C(Cc1cccc(F)c1)n1ccnc1 (centres undefined) | 140 | 250 |  |  |  |
| O=C(O)CCCCO/N=C(/C1CCCCC1)C(Cc1ccccc1)n1ccnc1 (centres undefined) | 970 | 100 |  |  |  |
| O=C(O)CCCCCO/N=C(\c1ccccc1)C(Cc1ccccc1)n1ccnc1 (centres undefined) | 160 | 1100 |  |  |  |
| CCOC(=O)CCCCO/N=C(\C1CCCCC1)C(Cc1ccccc1)n1ccnc1 (centres undefined) | 1300 | 430 |  |  |  |
| O=C(O)CCCCCO/N=C(/c1ccccc1)C(Cc1ccccc1)n1ccnc1 (centres undefined) | 970 | > 1000 |  |  | 26 |
| O=C(O)CCCCCO/N=C(\Cn1ccnc1)C1CCCCC1 | 23900 | > 1000 | 19 |  |  |
| CCCCCC/C(Cn1ccnc1)=N\OCCCCC(=O)O | 19700 | 360 |  |  |  |
| CC(C)(CCO/N=C(\c1ccccc1)C(Cc1ccccc1)n1ccnc1)CC(=O)O (centres undefined) | 230 | 530 |  |  |  |
| O=C(O)/C=C/CCCO/N=C(\c1ccccc1)C(Cc1ccccc1)n1ccnc1 (centres undefined) | 1040 | > 1000 |  |  | 47 |
| O=C(O)CCCCO/N=C(\C1CCCCC1)C(Cc1ccccc1F)n1ccnc1 (centres undefined) | 300 | 350 |  |  |  |
| CSc1ccc(/C(=N\OCCCCC(=O)O)C(Cc2ccccc2)n2ccnc2)cc1 (centres undefined) | 7500 | > 1000 |  |  | 49 |
| O=C(O)CCCCO/N=C(\C1CCCCC1)C(Cc1cnccn1)n1ccnc1 (centres undefined) | 190 | 70 |  |  |  |
| O=C(O)CCCCO/N=C(\c1ccccc1)C(Cc1ccccc1)n1ccnc1 (centres undefined) | 170 | 50 |  | 370 |  |
| O=C(O)CCCCO/N=C(\c1ccccc1)C(Cc1ccc(Cl)cc1)n1ccnc1 (centres undefined) | 40 | 890 |  |  |  |
| O=C(O)CCCCO/N=C(\C1CCCCC1)C(Cc1cccc(F)c1)n1ccnc1 (centres undefined) | 30 | 270 |  |  |  |
| CCCCCC/C(Cn1ccnc1)=N/OCCCCC(=O)O | 12200 | 40 |  |  |  |
| O=C(CCCCO/N=C(\C1CCCCC1)C(Cc1ccccc1)n1ccnc1)NO (centres undefined) | 520 | 710 |  |  |  |
| O=C(O)CCCCO/N=C(/Cn1ccnc1)C1CCCCC1 | 27300 | 640 |  |  |  |
| O=C(O)CCCCO/N=C(\C1CCCCC1)C(Cc1ccco1)n1ccnc1 (centres undefined) | 280 | 100 |  |  |  |
| O=C(O)CCCCO/N=C(\Cn1ccnc1)C1CCCCC1 | 53100 | 40 |  | 2440 |  |
